Assays:
Assay type in all cases: biochemical
SaPanK [1] = target: T1, SaPanK (Staphylococcus aureus, UniProt Q8NVG0); test: RP-HPLC of stepwise conversion to […]a; details: ATP, MgCl2; 100 mM Tris-HCl pH 7.60, 25 °C (large-scale mixture)
T1 sequence (Q8NVG0 1-267): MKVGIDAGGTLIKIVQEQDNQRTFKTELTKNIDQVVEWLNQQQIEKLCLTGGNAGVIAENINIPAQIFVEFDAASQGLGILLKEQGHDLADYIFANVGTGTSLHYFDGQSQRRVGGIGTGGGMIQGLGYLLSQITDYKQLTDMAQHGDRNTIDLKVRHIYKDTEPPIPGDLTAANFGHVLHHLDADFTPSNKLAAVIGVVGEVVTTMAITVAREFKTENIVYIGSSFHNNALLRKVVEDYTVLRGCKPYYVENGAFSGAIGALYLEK

SaPanK [2] = target: T1, SaPanK; test: RP-HPLC of stepwise conversion to […]b; details: ATP, MgCl2; 100 mM Tris-HCl pH 7.60, 25 °C (large-scale mixture)
PhaECAv = target: T2, PhaECAv (Allochromatium vinosum, UniProt P45370); test: continuous DTNB assay of CoA release, SigmaPlot fit
T2 sequence (P45370 1-355): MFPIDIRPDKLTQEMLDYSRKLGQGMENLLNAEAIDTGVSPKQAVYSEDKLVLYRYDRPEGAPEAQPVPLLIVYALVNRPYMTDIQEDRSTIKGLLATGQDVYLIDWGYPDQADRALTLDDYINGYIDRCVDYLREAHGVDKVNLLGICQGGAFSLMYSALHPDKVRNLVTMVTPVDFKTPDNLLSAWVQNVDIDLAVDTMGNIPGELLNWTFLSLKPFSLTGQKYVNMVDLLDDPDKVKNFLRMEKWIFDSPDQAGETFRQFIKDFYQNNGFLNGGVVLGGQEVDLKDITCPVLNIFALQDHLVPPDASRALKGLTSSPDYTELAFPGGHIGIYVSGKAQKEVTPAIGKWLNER
T2 sequence (P45372 1-357 partner): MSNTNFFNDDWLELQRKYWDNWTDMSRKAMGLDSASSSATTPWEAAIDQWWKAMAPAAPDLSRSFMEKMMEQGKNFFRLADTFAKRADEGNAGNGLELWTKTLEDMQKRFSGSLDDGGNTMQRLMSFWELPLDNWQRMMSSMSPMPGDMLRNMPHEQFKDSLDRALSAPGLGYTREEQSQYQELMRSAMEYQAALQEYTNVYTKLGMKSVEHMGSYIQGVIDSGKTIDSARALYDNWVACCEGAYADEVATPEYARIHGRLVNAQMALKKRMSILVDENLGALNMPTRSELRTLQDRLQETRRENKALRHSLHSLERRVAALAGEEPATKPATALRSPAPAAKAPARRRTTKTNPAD
How it was run: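 Purified wild-type PhaECAv at 5.80 nM, assayed at 30 °C in 100 mM KPi (pH 7.80) with 0.30 mM DTNB, 2 mg/mL BSA, HBCoA 0.025 to 1.60 mM, and test compound at varied concentrations. CoA release followed as A412 (ε 13.7 mM−1cm−1). Rates were taken from the initial fast-phase slope, in duplicate, and fitted to Michaelis-Menten inhibition models; Lineweaver-Burk plots assigned the mode.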

Ki (PhaECAv)	Structure (SMILES)	also measured
–	CCCC(=O)O[C@H](C)CC(=O)O[C@H](C)CC(=O)CCCNC(=O)CCNC(=O)[C@H](O)C(C)(C)CO [17a, (R)-((R)-7-(3-((R)-2,4-dihydroxy-3,3-dimethylbutanamido)propanamido)-4-oxoheptan-2-yl) 3-(butyryloxy)butanoate]	RP-HPLC of stepwise conversion to 24a (SaPanK [1]): with sequential additions of SaPanK, EcCoaD, and EcCoaE, the resulting products were eluted faster
–	CCCC(=O)O[C@H](C)CC(=O)O[C@H](C)CC(=O)O[C@H](C)CC(=O)CCCNC(=O)CCNC(=O)[C@H](O)C(C)(C)CO [17b, (R)-((R)-7-(3-((R)-2,4-dihydroxy-3,3-dimethylbutanamido)propanamido)-4-oxoheptan-2-yl) 3-((R)-3-(butyryloxy)butanoyloxy)butanoate]	RP-HPLC of stepwise conversion to 24b (SaPanK [2]): with sequential additions of SaPanK, EcCoaD, and EcCoaE, the resulting products were eluted faster
600 ± 30 µM	CCCC(=O)O[C@H](C)CC(=O)O[C@H](C)CC(=O)CCCNC(=O)CCNC(=O)[C@H](O)C(C)(C)COP(=O)(O)OP(=O)(O)OC[C@H]1O[C@@H](n2cnc3c(N)ncnc32)[C@H](O)[C@@H]1OP(=O)(O)O [26a, sT-CH2-CoA]	–
500 ± 30 µM	CCCC(=O)O[C@H](C)CC(=O)O[C@H](C)CC(=O)O[C@H](C)CC(=O)CCCNC(=O)CCNC(=O)[C@H](O)C(C)(C)COP(=O)(O)OP(=O)(O)OC[C@H]1O[C@@H](n2cnc3c(N)ncnc32)[C@H](O)[C@@H]1OP(=O)(O)O [26b, sTet-CH2-CoA]	–
3130 ± 470 µM	CCCC(=O)O[C@H](C)CC(=O)O[C@H](C)CC=O [compound 29, sT-aldehyde]	–

Source: article PMC4391825 (Chembiochem : a European journal of chemical biology, 2014)
